Results on 61 compounds are retold here after ChEMBL document CHEMBL1240409, “Design, synthesis and evaluation of (E)-alpha-benzylthio chalcones as novel inhibitors of BCR-ABL kinase” (Bioorg Med Chem, 2010).

As usually defined, the GI50 is the concentration giving 50% growth inhibition.

Experiment [1] relates to K562. In words: Growth inhibition of human K562 cells expressing p210Bcr/Abl after 96 hrs by trypan blue exclusion assay. It is filed as functional, cell-based. As to conditions: K562, 96 h. In outline: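 K562 cells were kept in RPMI with 10% FBS and penicillin–streptomycin at 37 °C under 5% CO2. Cells were seeded at 1 × 10^5 cells/mL with a range of compound concentrations, using DMSO as the negative control. After 96 h, viability was counted by Trypan blue exclusion and expressed as percent of DMSO control to derive GI50.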

Experiment [2] relates to DU-145. The experiment in a line: Growth inhibition of human DU145 cells after 96 hrs by trypan blue exclusion assay. Type of experiment: functional. To be noted: DU-145, 96 h.

In the case of `O=C(/C(=C\c1ccc(O)c([N+](=O)[O-])c1)SCc1ccc(Br)cc1)c1c(F)c(F)c(F)c(F)c1F`, the GI50 in experiment [1] and in experiment [2] was 10 µM throughout.

As for `O=C(/C(=C\c1ccccc1O)Sc1ccccc1Br)c1ccc(Br)cc1`, the GI50 in experiment [1] and in experiment [2] was 50 µM throughout.

With `O=C(/C(=C\c1ccc(OCc2ccccc2)cc1)SCc1ccc(Cl)cc1Cl)c1ccc(Cl)cc1`, the concentration for 50% growth inhibition (GI50) in experiment [1] and in experiment [2] was 1 µM in each case.

With `O=C(/C(=C\c1ccc(-c2ccccc2)s1)SCc1ccc(F)cc1)c1ccc(Br)cc1`, the 50% growth inhibitory concentration (GI50) in experiment [1] was 50 µM; in experiment [2], greater than 100 µM.

On to `O=C(/C(=C\c1ccccc1OCc1ccccc1)S(=O)(=O)Cc1ccc(Cl)cc1)c1ccc(Br)cc1`, for which the GI50 in experiment [1] was 1 µM; in experiment [2], 10 µM.

`Cc1ccc(CS(=O)(=O)/C(=C/c2ccccc2Br)C(=O)c2ccc(Cl)cc2)cc1`: the GI50 in experiment [1] and in experiment [2] was 25 µM each time.

For `COc1ccc(/C=C(\C(=O)c2ccc(Cl)cc2)S(=O)(=O)c2ccc(Br)cc2)cc1O`, the GI50 in experiment [1] and in experiment [2] was 10 µM throughout.

On to `O=C(/C(=C\c1ccc(F)cc1C(F)(F)F)S(=O)(=O)Cc1ccc(Cl)c(Cl)c1)c1ccc(Cl)cc1`, for which the 50% growth inhibitory concentration (GI50) in experiment [1] and in experiment [2] was 1 µM each time.

For `CCOc1ccc(/C=C(/Sc2ccc(C)cc2)C(=O)c2ccc(Cl)cc2)cc1OC`, the GI50 turned out to be 10 µM in experiment [1] and 25 µM in experiment [2].

In the case of `CN(C)c1ccc(/C=C(/SCc2ccc(Cl)cc2)C(=O)c2ccc([N+](=O)[O-])cc2)cc1`, the values for the 50% growth inhibitory concentration (GI50) in experiment [1] and in experiment [2] were 50 µM and greater than 100 µM, respectively.

Take `COc1ccc(C(=O)/C(=C\c2c(OC)cc(OC)cc2OC)Sc2ccc(F)cc2)cc1`: the concentration for 50% growth inhibition (GI50) in experiment [1] and in experiment [2] was 50 µM throughout.

On to `O=C(/C(=C\c1c[nH]c2ccccc12)Sc1ccc(Br)cc1)c1ccc(Br)cc1`, for which the 50% growth inhibitory concentration (GI50) in experiment [1] and in experiment [2] was 1 µM throughout.

Regarding `O=C(/C(=C\c1ccc[nH]1)SCc1ccc(Cl)cc1)c1ccc(Cl)cc1`, the 50% growth inhibitory concentration (GI50) in experiment [1] and in experiment [2] was 10 µM each time.

`O=C(O)c1ccc(C(=O)/C(=C\c2ccc([N+](=O)[O-])c(O)c2)SCc2ccc(Br)cc2)cc1`: the GI50 was determined as 1 µM in experiment [1] and 10 µM in experiment [2].

Take `O=C(/C(=C\c1c[nH]c2ccccc12)S(=O)(=O)c1ccc(Br)cc1)c1ccc(Br)cc1`: the 50% growth inhibitory concentration (GI50) in experiment [1] and in experiment [2] was 25 µM throughout.

For `COc1ccc(/C=C(/Sc2ccc(Br)cc2)C(=O)c2ccc(Br)cc2)cc1`, the 50% growth inhibitory concentration (GI50) in experiment [1] came to 1 µM; in experiment [2] it was 25 µM.

On to `Cc1ccsc1/C=C(\C(=O)c1ccc(Cl)cc1)S(=O)(=O)Cc1ccc(Cl)cc1`, for which the GI50 in experiment [1] and in experiment [2] was 25 µM throughout.

Take `CCOc1cc(/C=C(\C(=O)c2ccc(Cl)cc2)S(=O)(=O)Cc2ccc(Cl)cc2)ccc1O`: the GI50 in experiment [1] and in experiment [2] was 10 µM throughout.

As to `Cc1ccc(S/C(=C/c2ccc(-c3ccccc3)cc2)C(=O)c2ccc(Cl)cc2)cc1`, the GI50 in experiment [1] came out at 25 µM; in experiment [2] it was 50 µM.

On to `Cc1ccc(S/C(=C/c2ccc(-c3ccccc3)cc2)C(=O)c2ccc(Br)cc2)cc1`, for which the values for the GI50 in experiment [1] and in experiment [2] were 25 µM and 50 µM, respectively.

With `COc1cc(C(=O)/C(=C\c2ccc(O)c([N+](=O)[O-])c2)SCc2ccc(Br)cc2)cc(OC)c1OC`, the 50% growth inhibitory concentration (GI50) in experiment [1] and in experiment [2] was 1 µM each time.

For the compound `CSc1ccc(/C=C(/SCc2ccc(Cl)cc2)C(=O)c2ccc(C(=O)O)cc2)cc1`, the GI50 in experiment [1] and in experiment [2] was greater than 100 µM each time.

On to `CSc1ccc(/C=C(\C(=O)c2ccc(Cl)cc2)S(=O)(=O)Cc2ccc(C)cc2)cc1`, for which the GI50 was found to be 25 µM in experiment [1] and 10 µM in experiment [2].

Take `COc1ccccc1/C=C(\C(=O)c1ccc(Cl)cc1)S(=O)(=O)Cc1ccc(C)cc1`: the 50% growth inhibitory concentration (GI50) in experiment [1] and in experiment [2] was 10 µM in each case.

In the case of `O=C(C(=Cc1ccc(Br)cc1)S(=O)(=O)Cc1ccc(I)cc1)c1ccc(I)cc1`, the concentration for 50% growth inhibition (GI50) in experiment [1] and in experiment [2] was 20 µM in each case.

In the case of `O=C(C(=Cc1ccc(O)c([N+](=O)[O-])c1)SCc1ccc(Br)cc1)c1ccc([N+](=O)[O-])c(Cl)c1`, the 50% growth inhibitory concentration (GI50) in experiment [1] and in experiment [2] was 1 µM each time.

`O=C(/C(=C\c1ccc(O)cc1O)S(=O)(=O)c1ccccc1Br)c1ccc(Br)cc1`: the 50% growth inhibitory concentration (GI50) in experiment [1] is 50 µM; in experiment [2], greater than 100 µM.

Regarding `Cc1ccc(S/C(=C/c2ccc[nH]2)C(=O)c2ccc(Cl)cc2)cc1`, the concentration for 50% growth inhibition (GI50) in experiment [1] and in experiment [2] was 10 µM throughout.

On to `COc1ccccc1/C=C(/Sc1ccc(Br)cc1)C(=O)c1ccc(Cl)cc1`, for which the concentration for 50% growth inhibition (GI50) in experiment [1] and in experiment [2] was 10 µM each time.

Regarding `COc1cc(OC)c(/C=C(/Sc2ccc(C)cc2)C(=O)c2ccc(Br)cc2)c(OC)c1`, the GI50 in experiment [1] is 50 µM; in experiment [2], greater than 100 µM.

As to `CCOc1ccc(/C=C(/SCc2ccc(Cl)c(Cl)c2)C(=O)c2ccc(Cl)cc2)cc1OC`, the concentration for 50% growth inhibition (GI50) came out at 1 µM in experiment [1] and 25 µM in experiment [2].

Consider `CN(C)c1ccc(/C=C(\C(=O)c2ccc(Br)cc2)S(=O)(=O)Cc2ccc(F)cc2)cc1`, for which the concentration for 50% growth inhibition (GI50) in experiment [1] and in experiment [2] was 50 µM throughout.

As to `Cc1ccsc1/C=C(/SCc1ccc(Cl)cc1)C(=O)c1ccc(Cl)cc1`, the GI50 in experiment [1] and in experiment [2] was 50 µM each time.

Turning to `COc1ccccc1/C=C(/SCc1ccc(C)cc1)C(=O)c1ccc(Cl)cc1`, the 50% growth inhibitory concentration (GI50) in experiment [1] and in experiment [2] was 10 µM each time.

Regarding `O=C(/C(=C\c1ccc([N+](=O)[O-])c(O)c1)SCc1ccc(Br)cc1)c1ccc([N+](=O)[O-])cc1`, the GI50 in experiment [1] and in experiment [2] was 1 µM each time.

With `O=C(/C(=C\c1ccc(Cl)cc1)SCc1ccc(Br)cc1)c1ccccc1Cl`, the GI50 stood at 1 µM in experiment [1] and 25 µM in experiment [2].

In the case of `COc1ccc(C(=O)/C(=C\c2ccc(O)c([N+](=O)[O-])c2)SCc2ccc(Br)cc2)cc1`, the concentration for 50% growth inhibition (GI50) in experiment [1] and in experiment [2] was 10 µM throughout.

Regarding `O=C(/C(=C\c1ccc([N+](=O)[O-])c(O)c1)SCc1ccc(Br)cc1)C1CCNC1` (configuration not stated), the GI50 in experiment [1] and in experiment [2] was greater than 100 µM each time.

For the compound `O=C(/C(=C\c1cc(Cl)cc(Cl)c1Cl)S(=O)(=O)Cc1ccc(Cl)cc1)c1ccc(Br)cc1`, the concentration for 50% growth inhibition (GI50) in experiment [1] and in experiment [2] was 1 µM throughout.

Regarding `Cc1ccc(CS/C(=C/c2c[nH]c3ccc(Cl)cc23)C(=O)c2ccc(Cl)cc2)cc1`, the GI50 in experiment [1] and in experiment [2] was 1 µM throughout.

Turning to `Cc1ccc(S/C(=C/c2c[nH]c3ccccc23)C(=O)c2ccc(Br)cc2)cc1`, the GI50 in experiment [1] and in experiment [2] was 10 µM each time.

Regarding `COc1cc(OC)c(/C=C(/SCc2ccc(Cl)cc2)C(=O)c2ccc(Br)cc2)c(OC)c1`, the concentration for 50% growth inhibition (GI50) in experiment [1] turned out to be 10 µM; in experiment [2] it was 1 µM.

In the case of `O=C(/C(=C\c1ccc(Cl)cc1)S(=O)(=O)c1ccc(Cl)cc1)c1ccc(Cl)cc1`, the GI50 in experiment [1] was 10 µM; in experiment [2] it was 25 µM.

Regarding `CC(=O)Nc1ccc(/C=C(/SCc2ccc(F)cc2)C(=O)c2ccc(C(=O)O)cc2)cc1[N+](=O)[O-]`, the values for the GI50 in experiment [1] and in experiment [2] were 1 µM and 10 µM, respectively.

Take `CSc1ccc(/C=C(\C(=O)c2ccc(Cl)cc2)S(=O)(=O)Cc2ccc(Cl)cc2)cc1`: the concentration for 50% growth inhibition (GI50) stood at 1 µM in experiment [1] and 10 µM in experiment [2].

Regarding `O=C(/C(=C\c1ccc(O)c([N+](=O)[O-])c1)Sc1ccc(Br)cc1)c1c(F)c(F)c(F)c(F)c1F`, the GI50 in experiment [1] and in experiment [2] was 1 µM in each case.

With `Cc1ccc(S/C(=C/c2ccc(Cl)cc2)C(=O)c2ccc(Br)cc2)cc1`, the GI50 in experiment [1] turned out to be 1 µM; in experiment [2], 10 µM.

As for `CCOc1ccc(/C=C(/SCc2ccc(C)cc2)C(=O)c2ccc(Cl)cc2)cc1OC`, the concentration for 50% growth inhibition (GI50) in experiment [1] and in experiment [2] was 25 µM each time.

As for `O=C(/C(=C\c1ccc([N+](=O)[O-])c(O)c1)Sc1c(F)c(F)c(F)c(F)c1F)c1ccc(Br)cc1`, the figures for the GI50 in experiment [1] and in experiment [2] were 1 µM and 10 µM, respectively.

Regarding `O=C(/C(=C\c1ccc(Br)cc1)SCc1ccc(Cl)cc1)c1ccc(Br)cc1`, the 50% growth inhibitory concentration (GI50) in experiment [1] and in experiment [2] was 1 µM throughout.

In the case of `O=C(/C(=C\c1ccc(Br)cc1)S(=O)(=O)Cc1ccc(F)cc1)c1ccc(Br)cc1`, the 50% growth inhibitory concentration (GI50) in experiment [1] stood at 10 µM; in experiment [2], 25 µM.

Regarding `COc1ccc(S(=O)(=O)/C(=C/c2ccc(C)s2)C(=O)c2ccc(Cl)cc2)cc1`, the GI50 in experiment [1] came out at 10 µM; in experiment [2] it was 25 µM.

Turning to `Cc1ccc(S(=O)(=O)/C(=C/c2ccccc2F)C(=O)c2ccc(Cl)cc2)cc1`, the GI50 was determined as 1 µM in experiment [1] and 2.5 µM in experiment [2].

Regarding `O=C(/C(=C\c1ccc(Cl)cc1Cl)S(=O)(=O)c1ccc(Br)cc1)c1ccc(Cl)cc1`, the GI50 amounted to 25 µM in experiment [1] and 50 µM in experiment [2].

In the case of `O=C(C(=Cc1ccc(I)cc1)S(=O)(=O)Cc1ccc(I)cc1)c1ccc(I)cc1`, the concentration for 50% growth inhibition (GI50) in experiment [1] is greater than 50 µM; in experiment [2] it was 50 µM.

On to `O=C(/C(=C\c1ccc(I)cc1)S(=O)(=O)c1ccc(Br)cc1)c1ccc(Br)cc1`, for which the GI50 in experiment [1] came out at 9 µM; in experiment [2], 1 µM.

For `COc1ccccc1/C=C(/SCc1ccc(Cl)cc1)C(=O)c1ccc(Cl)cc1`, the GI50 in experiment [1] and in experiment [2] was 1 µM each time.

`O=C(/C(=C\c1ccc(O)cc1)S(=O)(=O)Cc1ccc(Cl)c(Cl)c1)c1ccc(Cl)cc1`: the GI50 in experiment [1] and in experiment [2] was 10 µM throughout.

Consider `Cc1ccc(/C=C(/SCc2ccc(Cl)cc2)C(=O)c2ccc(Cl)cc2)s1`, for which the concentration for 50% growth inhibition (GI50) in experiment [1] and in experiment [2] was 50 µM each time.

Regarding `CN(C)c1ccc(/C=C(/SCc2ccc(Cl)cc2Cl)C(=O)c2ccc(Cl)cc2)cc1`, the results for the GI50 in experiment [1] and in experiment [2] were greater than 100 µM and 50 µM, respectively.

Take `CN(C)c1ccc(/C=C(/SCc2ccc(Br)cc2)C(=O)c2ccc(C(=O)O)cc2)cc1`: the GI50 in experiment [1] and in experiment [2] was 50 µM each time.
